From ChEMBL document CHEMBL1149528, “4-Phenyl-4-[1H-imidazol-2-yl]-piperidine derivatives as non-peptidic selective delta-opioid agonists with potential anxiolytic/antidepressant properties. Part 2” (Bioorg Med Chem Lett, 2007) come the findings set out here.

One assay deals with Mu-type opioid receptor (Homo sapiens, UniProt P35372). Briefly: Displacement of [3H]DAMGO from cloned human mu opioid receptor.
Assay [1] has as its target Kappa-type opioid receptor (Homo sapiens, UniProt P41145). Briefly: Displacement of [3H]U-69593 from cloned human kappa opioid receptor. (In general: Loss of bound radioactivity is the signal in a displacement assay; it reports binding, not function.)
In assay [2] the target is Delta-type opioid receptor (Homo sapiens, UniProt P41143). As to the kind of experiment: Displacement of [3H]DPDPE from cloned human delta opioid receptor.
The target of assay [3] is Opioid receptors; mu & delta (Homo sapiens) (UniProt P41143+P35372). As to the kind of experiment: Selectivity for delta opioid receptor over mu opioid receptor. The format is protein assay.
The target in assay [4] is Opioid receptors; delta & kappa (Homo sapiens) (UniProt P41145+P41143). Briefly: Selectivity for delta opioid receptor over kappa opioid receptor. It is filed as protein assay.
The species named for assay [5] is Mus musculus. Briefly: Anxiolytic activity in mouse assessed as lowest active dose by neonatal ultrasonic vocalization test. It is filed as functional. Summed up: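 Neonatal mice; read-out is the number and duration of ultrasonic calls. The value is the lowest dose tested that gave a statistically significant reduction in calls.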
The species named for assay [6] is Mus musculus. Briefly: Decrease in duration of immobility in mouse assessed as lowest active dose by tail suspension test.

Chain of Kappa-type opioid receptor (P41145 whole entry): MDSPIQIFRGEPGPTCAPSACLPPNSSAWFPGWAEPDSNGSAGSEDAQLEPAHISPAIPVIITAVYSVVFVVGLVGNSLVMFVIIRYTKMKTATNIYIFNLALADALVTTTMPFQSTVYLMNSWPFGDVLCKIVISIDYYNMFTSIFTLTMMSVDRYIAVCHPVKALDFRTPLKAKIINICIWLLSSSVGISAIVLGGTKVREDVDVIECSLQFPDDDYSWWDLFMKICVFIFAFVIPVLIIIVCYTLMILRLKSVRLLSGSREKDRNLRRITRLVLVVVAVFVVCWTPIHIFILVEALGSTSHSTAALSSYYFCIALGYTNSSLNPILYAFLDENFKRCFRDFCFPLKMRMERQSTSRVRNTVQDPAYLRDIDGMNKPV
Chain of Opioid receptors; delta & kappa (Homo sapiens) (P41143 whole entry, looked up): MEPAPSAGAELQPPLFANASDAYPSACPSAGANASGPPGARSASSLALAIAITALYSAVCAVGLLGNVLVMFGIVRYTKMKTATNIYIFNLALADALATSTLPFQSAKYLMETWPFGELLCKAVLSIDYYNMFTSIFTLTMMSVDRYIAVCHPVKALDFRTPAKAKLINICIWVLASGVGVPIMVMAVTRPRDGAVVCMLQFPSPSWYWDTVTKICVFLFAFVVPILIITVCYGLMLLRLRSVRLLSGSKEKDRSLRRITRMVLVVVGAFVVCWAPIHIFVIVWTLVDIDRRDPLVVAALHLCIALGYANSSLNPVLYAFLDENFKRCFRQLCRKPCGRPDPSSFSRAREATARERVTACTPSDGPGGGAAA
Chain of Opioid receptors; delta & kappa (Homo sapiens) (P41145 whole entry, looked up): as the sequence (P41145 whole entry) above
Chain of Delta-type opioid receptor (P41143 whole entry): as the sequence (P41143 whole entry, looked up) above
Chain of Mu-type opioid receptor (P35372 whole entry): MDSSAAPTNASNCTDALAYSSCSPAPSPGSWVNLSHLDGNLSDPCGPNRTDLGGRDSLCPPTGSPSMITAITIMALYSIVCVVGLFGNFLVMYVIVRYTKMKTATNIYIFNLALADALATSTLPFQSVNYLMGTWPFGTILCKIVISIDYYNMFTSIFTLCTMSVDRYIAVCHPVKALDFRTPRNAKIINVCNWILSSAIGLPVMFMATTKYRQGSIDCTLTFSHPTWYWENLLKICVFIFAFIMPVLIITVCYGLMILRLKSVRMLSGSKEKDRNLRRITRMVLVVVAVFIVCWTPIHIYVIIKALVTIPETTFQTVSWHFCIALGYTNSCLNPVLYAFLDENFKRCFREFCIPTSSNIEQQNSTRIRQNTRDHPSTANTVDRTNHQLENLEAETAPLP
Chain of Opioid receptors; mu & delta (Homo sapiens) (P35372 whole entry, looked up): as the sequence (P35372 whole entry) above
Chain of Opioid receptors; mu & delta (Homo sapiens) (P41143 whole entry, looked up): as the sequence (P41143 whole entry, looked up) above

With `COCC(=O)N1CCC(c2ccccc2)(c2nccn2Cc2ccc(C(=O)OC)cc2)CC1`, the Ki was above 4.65 µM on Mu-type opioid receptor and 0.065 µM in assay [1].

For the compound `CCOC(=O)N1CCC(c2ccccc2)(c2nccn2Cc2ccccn2)CC1`, the figures for the inhibition constant (Ki) (in assay [2]; on Mu-type opioid receptor) were 0.173 µM and above 0.465 µM, respectively. For the same compound, the Ratio Ki in assay [3] is above 2.7.

`CC(c1ccccc1)n1ccnc1C1(c2ccccc2)CCN(C(=O)c2ccccc2)CC1` (stereo not drawn): the inhibition constant (Ki) was above 4.65 µM on Mu-type opioid receptor and 0.334 µM in assay [1].

Consider `CCC(=O)N1CCC(c2ccccc2)(c2nccn2Cc2ccccc2)CC1`, for which the Ki at Mu-type opioid receptor is above 0.465 µM.

For `CCOC(=O)N1CCC(c2ccccc2)(c2nccn2Cc2ccc(F)cc2)CC1`, the Ki was 0.051 µM in assay [2] and above 0.465 µM on Mu-type opioid receptor. Further, the Ratio Ki in assay [3] is above 6.5.

As to `CC(C)C(=O)N1CCC(c2ccccc2)(c2nccn2Cc2ccccc2)CC1`, the inhibition constant Ki was 0.048 µM in assay [2], above 0.465 µM on Mu-type opioid receptor and 0.621 µM in assay [1]. The figures for the Ratio Ki in assay [3] and in assay [4] were above 10 and 13, respectively.

As for `CCOC(=O)N1CCC(c2ccccc2)(c2nccn2Cc2ccccc2)CC1`, the figures for the Activity in the assay filed under Mus musculus [5] and in the assay filed under Mus musculus [6] were 10 mg/kg and 30 mg/kg, respectively.

Turning to `CC(=O)N1CCC(c2ccccc2)(c2nccn2Cc2ccccc2)CC1`, the Ki on Mu-type opioid receptor is above 0.465 µM; in assay [1], 1.01 µM.

`COC(=O)N1CCC(c2ccccc2)(c2nccn2Cc2ccccc2)CC1` gave an inhibitory constant (Ki) on Mu-type opioid receptor above 4.65 µM.

As to `CCOC(=O)N1CCC(c2ccccc2)(c2nccn2CC2CCCCC2)CC1`, the values for the Ki (in assay [2]; at Mu-type opioid receptor) were 0.147 µM and above 0.465 µM, respectively. Moreover, the Ratio Ki in assay [3] is above 3.2.

On to `CCOC(=O)N1CCC(c2ccccc2)(c2nccn2Cc2ccc(C(=O)OC)cc2)CC1`, for which the values for the inhibitory constant (Ki) (at Mu-type opioid receptor; in assay [1]) were above 0.465 µM and 0.025 µM, respectively.

On to `COCC(=O)N1CCC(c2ccccc2)(c2nccn2C(C)c2ccccc2)CC1` (stereo not drawn), for which the Ki (at Mu-type opioid receptor; in assay [1]) was above 4.65 µM in each case.

Take `COCC(=O)N1CCC(c2ccccc2)(c2nccn2Cc2ccccc2)CC1`: the results for the Ki (on Mu-type opioid receptor; in assay [1]) were above 0.465 µM and 0.622 µM, respectively.

For the compound `Cc1cc(C)cc(C(=O)N2CCC(c3ccccc3)(c3nccn3Cc3ccccc3)CC2)c1`, the Ki was above 0.465 µM at Mu-type opioid receptor and 0.284 µM in assay [1].

Regarding `CCCOC(=O)N1CCC(c2ccccc2)(c2nccn2Cc2ccccc2)CC1`, the figures for the Ki (on Mu-type opioid receptor; in assay [1]) were above 0.465 µM and above 4.65 µM, respectively.

For `COC(=O)c1cccc(Cn2ccnc2C2(c3ccccc3)CCN(C(=O)c3ccccc3)CC2)c1`, the Ki in assay [2] is 0.085 µM; at Mu-type opioid receptor, above 0.465 µM. For the same compound, the Ratio Ki in assay [3] was above 5.5.

As for `CCN(CC)C(=O)c1ccc(Cn2ccnc2C2(c3ccccc3)CCN(C(=O)c3ccccc3)CC2)cc1`, the inhibitory constant (Ki) in assay [2] was 0.158 µM; on Mu-type opioid receptor, above 4.65 µM. Besides, the Ratio Ki in assay [3] is above 29.

For the compound `CCOC(=O)N1CCC(c2ccccc2)(c2nccn2Cc2ccc3ccccc3c2)CC1`, the Ki in assay [2] was 0.642 µM; on Mu-type opioid receptor, above 0.465 µM; in assay [1] it was 3.12 µM. Also, the Ratio Ki in assay [3] is above 0.7; in assay [4] it was 4.8.

On to `CCOC(=O)N1CCC(c2ccccc2)(c2nccn2Cc2cccc(F)c2)CC1`, for which the Ki is above 0.465 µM on Mu-type opioid receptor and above 4.65 µM in assay [1].

`CC(C)(C)OC(=O)N1CCC(c2ccccc2)(c2nccn2Cc2ccccc2)CC1`: the inhibition constant Ki on Mu-type opioid receptor was above 0.465 µM; in assay [1], 0.084 µM.

On to `O=C(C1CC1)N1CCC(c2ccccc2)(c2nccn2Cc2ccccc2)CC1`, for which the Ki is 0.023 µM in assay [2] and above 0.465 µM on Mu-type opioid receptor. Further, the Ratio Ki in assay [3] was above 20.

For `Cc1cc(C)c(C(=O)N2CCC(c3ccccc3)(c3nccn3Cc3ccccc3)CC2)c(C)c1`, the results for the Ki (in assay [2]; on Mu-type opioid receptor) were 0.125 µM and above 4.65 µM, respectively. In assay [3], the Ratio Ki was above 37.

For `CCOC(=O)N1CCC(c2ccccc2)(c2nccn2C(C)c2ccccc2)CC1` (stereo not drawn), the inhibition constant Ki is above 0.465 µM on Mu-type opioid receptor and 0.062 µM in assay [1].

`CCOC(=O)N1CCC(c2ccccc2)(c2nccn2Cc2ccc(O)cc2)CC1`: the Ki was above 0.465 µM on Mu-type opioid receptor and 0.108 µM in assay [1].

Compound `CC(C)(C)C(=O)N1CCC(c2ccccc2)(c2nccn2Cc2ccccc2)CC1` had an inhibitory constant (Ki) at Mu-type opioid receptor above 4.65 µM.

For the compound `O=C(Cc1ccccc1)N1CCC(c2ccccc2)(c2nccn2Cc2ccccc2)CC1`, on Mu-type opioid receptor, the Ki is above 0.465 µM.

Turning to `CCOC(=O)N1CCC(c2ccccc2)(c2nccn2Cc2ccc(OC)cc2)CC1`, the inhibitory constant (Ki) is above 4.65 µM on Mu-type opioid receptor and 0.201 µM in assay [1].

On to `CCCCOC(=O)N1CCC(c2ccccc2)(c2nccn2Cc2ccccc2)CC1`, for which the results for the Ki (at Mu-type opioid receptor; in assay [1]) were above 0.465 µM and 0.188 µM, respectively.

For `O=C(c1ccccc1)N1CCC(c2ccccc2)(c2nccn2Cc2ccccc2)CC1`, the inhibition constant Ki was above 4.65 µM on Mu-type opioid receptor and 0.124 µM in assay [1]. The values for the Activity in the assay listed under Mus musculus [5] and in the assay filed under Mus musculus [6] were below 1 mg/kg and 10 mg/kg, respectively.

`O=C(c1cc(C(F)(F)F)cc(C(F)(F)F)c1)N1CCC(c2ccccc2)(c2nccn2Cc2ccccc2)CC1`: the Ki was 0.029 µM in assay [2] and above 0.465 µM on Mu-type opioid receptor. Besides, the Ratio Ki in assay [3] was above 16.

As for `O=C(OCc1ccccc1)N1CCC(c2ccccc2)(c2nccn2Cc2ccccc2)CC1`, the figures for the inhibitory constant (Ki) (on Mu-type opioid receptor; in assay [1]) were above 0.465 µM and 0.121 µM, respectively.

Turning to `CCOC(=O)N1CCC(c2ccccc2)(c2nccn2Cc2cccc(OC)c2)CC1`, the values for the Ki (at Mu-type opioid receptor; in assay [1]) were above 4.65 µM and 0.366 µM, respectively.

As to `O=C(OC1CCCCC1)N1CCC(c2ccccc2)(c2nccn2Cc2ccccc2)CC1`, the inhibition constant Ki is 0.0074 µM in assay [2], above 0.465 µM at Mu-type opioid receptor and 0.121 µM in assay [1]. In addition, the Ratio Ki in assay [3] is above 63; in assay [4], 16.

As for `COC(=O)c1ccc(Cn2ccnc2C2(c3ccccc3)CCN(C(=O)c3ccccc3)CC2)cc1`, the figures for the inhibition constant Ki (at Mu-type opioid receptor; in assay [1]) were above 4.65 µM and 0.088 µM, respectively.

On to `CCOC(=O)N1CCC(c2ccccc2)(c2nccn2C/C=C/c2ccccc2)CC1`, for which the values for the Ki (in assay [2]; at Mu-type opioid receptor) were 0.28 µM and above 0.465 µM, respectively. Also, in assay [3], the Ratio Ki is above 1.6.

Turning to `CC(C)OC(=O)N1CCC(c2ccccc2)(c2nccn2Cc2ccccc2)CC1`, the Ki at Mu-type opioid receptor was above 0.465 µM; in assay [1] it was 0.201 µM.

In general, Ki refers to the dissociation constant of the complex between target and ligand, obtained from inhibition or displacement. Higher therefore signals weaker binding.
